According to ChEMBL document CHEMBL1133743, “CCK peptides with combined features of hexa- and tetrapeptide CCK-A agonists” (J Med Chem, 2000):
*1 amine or outer side, *2 acyl side, *3 side chain or, on linkers, in order; H or OH if unused. Where a SMILES comes first, the peptide text is derived from it. Side-chain parts run from the residue outwards. [ ]: non-standard residue; d: D form. The star is where a group is joined. NMeF = CN[C@@H](Cc1ccccc1)C(=O)O; NMeD = CN[C@@H](CC(=O)O)C(=O)O; NH(2-Me-phenyl) = Cc1ccccc1N*; X3 = O=C(/C=C/c1ccc(O)cc1)*; Nle = CCCC[C@H](N)C(=O)O; X1 = O=C(Cc1ccc(O)cc1)*; Boc = CC(C)(C)OC(=O)*; CO = O=C([*:1])[*:2]

Legend:
[1] = target: T1, Cholecystokinin receptor type A (Rattus norvegicus, UniProt P30551); assay: Inhibition of [125I]BH-CCK-8 binding to Cholecystokinin type A receptor of rat pancreatic tissue
T1 sequence (P30551 whole entry): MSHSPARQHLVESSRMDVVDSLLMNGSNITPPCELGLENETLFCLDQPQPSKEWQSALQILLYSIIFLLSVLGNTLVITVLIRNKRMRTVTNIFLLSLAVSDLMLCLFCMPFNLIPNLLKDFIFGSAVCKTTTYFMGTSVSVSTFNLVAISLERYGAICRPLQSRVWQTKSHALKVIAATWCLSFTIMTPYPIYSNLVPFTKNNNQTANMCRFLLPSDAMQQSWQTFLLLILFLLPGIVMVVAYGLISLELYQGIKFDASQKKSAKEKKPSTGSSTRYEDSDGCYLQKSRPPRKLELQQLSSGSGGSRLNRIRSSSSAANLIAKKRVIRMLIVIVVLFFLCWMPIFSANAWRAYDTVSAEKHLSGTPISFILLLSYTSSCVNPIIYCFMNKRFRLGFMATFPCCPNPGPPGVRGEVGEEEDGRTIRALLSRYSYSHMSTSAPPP
Method in brief: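 Sprague–Dawley rat pancreas homogenized in 50 mM Tris pH 8.0 at 4 °C; washed membranes in 5 mM Tris (pH 7.4) with 5 mM MgCl2, 5 mM DTT, 2 mg/mL BSA, 0.14 mg/mL bacitracin.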

[2] = target: T2, Gastrin/cholecystokinin type B receptor (Rattus norvegicus, UniProt P30553); assay: Binding affinity towards Cholecystokinin type B receptor in rat cortex synaptosomes using [125I]BH-CCK-8 as radioligand; type: subcellular, Brain
T2 sequence (P30553 whole entry): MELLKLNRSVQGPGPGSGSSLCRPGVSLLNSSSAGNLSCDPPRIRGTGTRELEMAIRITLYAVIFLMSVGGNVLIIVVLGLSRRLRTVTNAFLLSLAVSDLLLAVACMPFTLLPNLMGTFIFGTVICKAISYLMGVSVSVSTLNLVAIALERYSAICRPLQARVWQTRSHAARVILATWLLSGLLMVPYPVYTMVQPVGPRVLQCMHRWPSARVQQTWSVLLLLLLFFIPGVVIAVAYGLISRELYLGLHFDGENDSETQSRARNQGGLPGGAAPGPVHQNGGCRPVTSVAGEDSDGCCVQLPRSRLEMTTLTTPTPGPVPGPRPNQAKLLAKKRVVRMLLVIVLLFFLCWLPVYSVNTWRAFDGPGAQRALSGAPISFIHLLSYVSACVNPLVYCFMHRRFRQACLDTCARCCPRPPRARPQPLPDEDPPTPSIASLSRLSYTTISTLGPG

[3] = tested on: Rattus norvegicus; assay: Ability of intraperitoneally administered compound, to inhibit food intake was measured 3 hr after feeding the rats.; type: functional; conditions: ip
Method in brief: (§1)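 Male Sprague–Dawley rats (300–400 g), individually caged, 12 h light/dark cycle, trained ≥14 days to eat powdered chow during first 3 h of dark. Peptide or saline given ip in 0.5 mL 0.9% saline (pH 7.0–8.0) 10 min before food; cumulative intake read at 0.5 and 3 h in same experiment. Five doses, 10 rats/dose; ED50 by logistic fit.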

[4] = tested on: Rattus norvegicus; assay: Ability of intraperitoneally administered compound, to inhibit food intake was measured 0.5 hr after feeding the rats.; type: functional; conditions: ip; method in brief: as §1

| Ki [1] | Ki [2] | SMILES | ED50 [3] | ED50 [4] |
| --- | --- | --- | --- | --- |
| 0.53 nM |  | Cc1ccccc1NC(=O)NCCCC[C@H](NC(=O)[C@H](Cc1c[nH]c2ccccc12)NC(=O)OC(C)(C)C)C(=O)N[C@H](CC(=O)O)C(=O)N(C)[C@@H](Cc1ccccc1)C(N)=O |  |  |
| 0.98 nM | 84 nM | CSCC[C@H](NC(=O)Cc1ccc(OS(=O)(=O)O)cc1)C(=O)NCC(=O)N[C@@H](Cc1c[nH]c2ccccc12)C(=O)N[C@@H](CCSC)C(=O)N[C@@H](CC(=O)O)C(=O)N(C)[C@@H](Cc1ccccc1)C(N)=O |  |  |
| 0.3 nM |  | Cc1ccccc1NC(=O)NCCCC[C@H](NC(=O)[C@H](Cc1c[nH]c2ccccc12)NC(=O)OC(C)(C)C)C(=O)N[C@@H](CC(=O)O)C(=O)N(C)[C@@H](Cc1ccccc1)C(N)=O | 3.2 µg/kg | 0.9 µg/kg |
| 8.1 nM |  | Cc1ccccc1NC(=O)NCCCC[C@H](NC(=O)[C@H](Cc1c[nH]c2ccccc12)NC(=O)OC(C)(C)C)C(=O)N[C@@H](CC(=O)O)C(=O)N[C@@H](Cc1ccccc1)C(N)=O (Boc-WK([CO-NH(2-Me-phenyl)])DF-NH2) |  |  |
| 3.4 nM | 36 nM | CCCC[C@H](NC(=O)Cc1ccc(O)cc1)C(=O)NCC(=O)N[C@@H](Cc1c[nH]c2ccccc12)C(=O)N[C@@H](CCCCNC(=O)/C=C/c1ccc(O)cc1)C(=O)N[C@@H](CC(=O)O)C(=O)N(C)[C@@H](Cc1ccccc1)C(N)=O (X1-[Nle]GWK(X3)D[NMeF]-NH2) |  |  |
| 51 nM |  | CCCC[C@H](NC(=O)Cc1ccc(O)cc1)C(=O)NCC(=O)N[C@@H](Cc1c[nH]c2ccccc12)C(=O)N[C@@H](CCCC)C(=O)N[C@@H](CC(=O)O)C(=O)N(C)[C@@H](Cc1ccccc1)C(N)=O (X1-[Nle]GW[Nle]D[NMeF]-NH2) |  |  |
| 4.2 nM | 960 nM | CCCC[C@H](NC(=O)Cc1ccc(O)cc1)C(=O)NCC(=O)N[C@@H](Cc1c[nH]c2ccccc12)C(=O)N[C@@H](CCCC)C(=O)N(C)[C@@H](CC(=O)O)C(=O)N[C@@H](Cc1ccccc1)C(N)=O (X1-[Nle]GW[Nle][NMeD]F-NH2) | 13 µg/kg | 3.8 µg/kg |
